Reference: ChEMBL document CHEMBL4689842, “EUbOPEN Chemogenomics Library wave 1” (2021)

Tests used:
Type in all cases: toxicity, cell-based
Fibroblast [1] = assay: Multiplex assay against human fibroblast
In short: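 Four dyes were applied at seeding to live cells: Hoechst33342, BioTracker Green Microtubule Cytoskeleton Dye, MitoTracker Red and Annexin V Alexa Fluor 680. Imaging after compound addition used a CQ1 microscope at 37°C and 5% CO2. CellPathfinder machine-learning gating then sorted cells into Hoechst high-intensity objects or normal cells, normal cells into healthy, pyknosed or fragmented nuclei, and pyknosed cells into mitotic or apoptotic, with tubulin, mitochondrial-mass and membrane-permeability phenotypes given as per cents of healthy-nucleus cells.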

HEK-293T = assay: Incucyte cell viability with HEK293T; conditions: human, 10 µM, compound concentration 10 uM; note: filed as whole numbers so only -1 and 0 and 1 occur
Fibroblast [2] = assay: Incucyte cell viability with human fibroblast; conditions: 10 µM, compound concentration 10 uM; note: filed as whole numbers so only -1 and 0 and 1 occur
U2OS = assay: Incucyte cell viability with U2OS; conditions: human, 10 µM, compound concentration 10 uM; note: filed as whole numbers so only -1 and 0 and 1 occur
[3] = 24 h, 10 µM, compound concentration 10 uM, replicate 1
[4] = 24 h, 10 µM, compound concentration 10 uM, replicate 2
[5] = 48 h, 1 µM, compound concentration 1 uM, replicate 1
[6] = 48 h, 1 µM, compound concentration 1 uM, replicate 2
[7] = 48 h, 10 µM, compound concentration 10 uM, replicate 1
[8] = 48 h, 10 µM, compound concentration 10 uM, replicate 2
[9] = 6 h, replicate number 1, timepoint 6 hours
[10] = 12 h, replicate number 1, timepoint 12 hours
[11] = 18 h, replicate number 1, timepoint 18 hours
[12] = 24 h, replicate number 1, timepoint 24 hours

Cl.Cl.Nc1ncnc2c1c(-c1cccc(OCc3ccccc3)c1)cn2[C@H]1C[C@@H](CN2CCC2)C1
Population Normal (%) (Fibroblast [1]; [3]): 51% | Population Pyknosed Nuclei (%) (Fibroblast [1]; [3]): 41% | Population Tubulin-Different-Phenotype (%) (Fibroblast [1]; [3]): 67% | Total Cell Count (Fibroblast [1]; [3]): 178 | Population Apoptotic (%) (Fibroblast [1]; [4]): 92% | Population Fragmented Nuclei (%) (Fibroblast [1]; [4]): 21% | Population Healthy Nuclei (%) (Fibroblast [1]; [4]): 35% | Population Hoechst High Intensity Objects (%) (Fibroblast [1]; [4]): 9% | Population Membrane Permeable-Phenotype (%) (Fibroblast [1]; [4]): 93% | Population Mitochondria Different-Phenotype (%) (Fibroblast [1]; [4]): 96% | Population Mitotic Cells (%) (Fibroblast [1]; [4]): 7% | Population Normal (%) (Fibroblast [1]; [4]): 90% | Population Pyknosed Nuclei (%) (Fibroblast [1]; [4]): 42% | Population Tubulin-Different-Phenotype (%) (Fibroblast [1]; [4]): 96% | Total Cell Count (Fibroblast [1]; [4]): 104 | Population Apoptotic (%) (Fibroblast [1]; [5]): 83% | Population Fragmented Nuclei (%) (Fibroblast [1]; [5]): 36% | Population Healthy Nuclei (%) (Fibroblast [1]; [5]): 56% | Population Hoechst High Intensity Objects (%) (Fibroblast [1]; [5]): 28% | Population Membrane Permeable-Phenotype (%) (Fibroblast [1]; [5]): 12% | Population Mitotic Cells (%) (Fibroblast [1]; [5]): 16% | Population Normal (%) (Fibroblast [1]; [5]): 71% | Population Pyknosed Nuclei (%) (Fibroblast [1]; [5]): 6% | Population Tubulin-Different-Phenotype (%) (Fibroblast [1]; [5]): 33% | Total Cell Count (Fibroblast [1]; [5]): 132 | Population Apoptotic (%) (Fibroblast [1]; [6]): 50% | Population Fragmented Nuclei (%) (Fibroblast [1]; [6]): 32% | Population Healthy Nuclei (%) (Fibroblast [1]; [6]): 65% | Population Hoechst High Intensity Objects (%) (Fibroblast [1]; [6]): 22% | Population Membrane Permeable-Phenotype (%) (Fibroblast [1]; [6]): 9% | Population Mitochondria Different-Phenotype (%) (Fibroblast [1]; [6]): 5% | Population Mitotic Cells (%) (Fibroblast [1]; [6]): 50% | Population Normal (%) (Fibroblast [1]; [6]): 77% | Population Pyknosed Nuclei (%) (Fibroblast [1]; [6]): 1% | Population Tubulin-Different-Phenotype (%) (Fibroblast [1]; [6]): 54% | Total Cell Count (Fibroblast [1]; [6]): 145 | Population Apoptotic (%) (Fibroblast [1]; [7]): 94% | Population Fragmented Nuclei (%) (Fibroblast [1]; [7]): 34% | Population Healthy Nuclei (%) (Fibroblast [1]; [7]): 25% | Population Hoechst High Intensity Objects (%) (Fibroblast [1]; [7]): 32% | Population Membrane Permeable-Phenotype (%) (Fibroblast [1]; [7]): 0% | Population Mitochondria Different-Phenotype (%) (Fibroblast [1]; [7]): 79% | Population Mitotic Cells (%) (Fibroblast [1]; [7]): 5% | Population Normal (%) (Fibroblast [1]; [7]): 67% | Population Pyknosed Nuclei (%) (Fibroblast [1]; [7]): 40% | Population Tubulin-Different-Phenotype (%) (Fibroblast [1]; [7]): 79% | Total Cell Count (Fibroblast [1]; [7]): 139 | Population Apoptotic (%) (Fibroblast [1]; [8]): 81% | Population Fragmented Nuclei (%) (Fibroblast [1]; [8]): 14% | Population Healthy Nuclei (%) (Fibroblast [1]; [8]): 34% | Population Hoechst High Intensity Objects (%) (Fibroblast [1]; [8]): 47% | Population Membrane Permeable-Phenotype (%) (Fibroblast [1]; [8]): 9% | Population Mitochondria Different-Phenotype (%) (Fibroblast [1]; [8]): 68% | Population Mitotic Cells (%) (Fibroblast [1]; [8]): 18% | Population Normal (%) (Fibroblast [1]; [8]): 52% | Population Pyknosed Nuclei (%) (Fibroblast [1]; [8]): 51% | Population Tubulin-Different-Phenotype (%) (Fibroblast [1]; [8]): 63% | Total Cell Count (Fibroblast [1]; [8]): 122 | Growth Rate (HEK-293T; [9]): 0 | Growth Rate (HEK-293T; [10]): 0 | Growth Rate (HEK-293T; [11]): 0 | Growth Rate (HEK-293T; [12]): 0 | Growth Rate (Fibroblast [2]; [9]): 0 | Growth Rate (Fibroblast [2]; [10]): 0 | Growth Rate (Fibroblast [2]; [11]): 0 | Growth Rate (Fibroblast [2]; [12]): 0 | Growth Rate (U2OS; 0 h, replicate number 1, timepoint 0 hours): 0 | Growth Rate (U2OS; [9]): 0 | Growth Rate (U2OS; [10]): 0 | Growth Rate (U2OS; 12 h, replicate number 2, timepoint 12 hours): 1 | Growth Rate (U2OS; [11]): 0 | Growth Rate (U2OS; 18 h, replicate number 2, timepoint 18 hours): 1 | Growth Rate (U2OS; [12]): 0
